The source of these data is ChEMBL document CHEMBL4049426, “Identification of the Clinical Candidate (R)-(1-(4-Fluorophenyl)-6-((1-methyl-1H-pyrazol-4-yl)sulfonyl)-4,4a,5,6,7,8-hexahydro-1H-pyrazolo[3,4-g]isoquinolin-4a-yl)(4-(trifluoromethyl)pyridin-2-yl)methanone (CORT125134): A Selective Glucocorticoid Receptor (GR) Antagonist” (J Med Chem, 2017).

In data set [1] the target is T1, estrogen receptor (Homo sapiens, UniProt P03372).
T1 sequence (P03372 whole entry): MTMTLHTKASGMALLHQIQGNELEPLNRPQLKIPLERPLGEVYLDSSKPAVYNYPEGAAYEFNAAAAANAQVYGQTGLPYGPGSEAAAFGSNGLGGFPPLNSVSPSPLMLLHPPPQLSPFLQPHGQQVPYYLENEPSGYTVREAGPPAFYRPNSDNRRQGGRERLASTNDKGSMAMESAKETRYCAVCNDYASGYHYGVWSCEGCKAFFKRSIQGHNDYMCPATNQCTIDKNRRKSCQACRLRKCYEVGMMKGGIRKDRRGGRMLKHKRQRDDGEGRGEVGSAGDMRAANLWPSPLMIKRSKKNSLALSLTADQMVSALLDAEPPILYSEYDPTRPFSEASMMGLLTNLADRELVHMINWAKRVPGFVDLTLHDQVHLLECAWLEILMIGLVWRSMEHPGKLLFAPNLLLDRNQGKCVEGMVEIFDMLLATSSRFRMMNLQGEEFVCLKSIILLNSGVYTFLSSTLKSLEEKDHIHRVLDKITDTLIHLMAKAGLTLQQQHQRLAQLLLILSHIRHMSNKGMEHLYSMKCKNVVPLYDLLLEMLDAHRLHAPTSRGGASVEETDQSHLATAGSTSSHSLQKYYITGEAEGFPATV
Briefly: Inhibition of radioligand binding to estrogen receptor (unknown origin) at 1 uM relative to control.

Data set [2] deals with T2, Glucocorticoid receptor (Canis lupus familiaris, UniProt A0A8C0QLS2).
T2 sequence (A0A8C0QLS2 whole entry): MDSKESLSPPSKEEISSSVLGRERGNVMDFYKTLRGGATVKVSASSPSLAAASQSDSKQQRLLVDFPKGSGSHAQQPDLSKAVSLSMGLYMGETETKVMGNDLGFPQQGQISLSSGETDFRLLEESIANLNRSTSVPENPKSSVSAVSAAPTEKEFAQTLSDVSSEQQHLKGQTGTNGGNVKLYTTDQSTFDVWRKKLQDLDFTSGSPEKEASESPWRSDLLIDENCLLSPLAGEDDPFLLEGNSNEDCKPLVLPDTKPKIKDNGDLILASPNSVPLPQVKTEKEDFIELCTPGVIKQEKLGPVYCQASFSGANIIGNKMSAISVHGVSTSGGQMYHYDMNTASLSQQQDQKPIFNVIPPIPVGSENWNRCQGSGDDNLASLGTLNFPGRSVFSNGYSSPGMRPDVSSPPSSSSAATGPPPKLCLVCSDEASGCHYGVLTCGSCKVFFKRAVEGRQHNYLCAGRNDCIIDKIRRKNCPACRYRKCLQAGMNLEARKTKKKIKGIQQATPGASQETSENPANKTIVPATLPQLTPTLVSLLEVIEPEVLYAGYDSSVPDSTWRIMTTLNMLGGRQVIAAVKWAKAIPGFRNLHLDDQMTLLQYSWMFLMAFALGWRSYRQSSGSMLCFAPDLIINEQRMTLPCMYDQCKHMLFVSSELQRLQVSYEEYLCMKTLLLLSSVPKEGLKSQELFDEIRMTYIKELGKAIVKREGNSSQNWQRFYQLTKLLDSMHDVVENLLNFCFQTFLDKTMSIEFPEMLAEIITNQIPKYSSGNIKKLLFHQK
Briefly: (§1) Antagonist activity at dog glucocorticoid receptor in primary hepatocytes assessed as dexamethasone-induced tyrosine amino transferase activity preincubated for 30 mins followed by dexamethasone addition measured after 20 hrs. In kind it is cell-based.

The target in data set [3] is T3, Glucocorticoid receptor (Canis lupus familiaris) (UniProt A0A8C0QLS2).
T3 sequence (whole entry): T2 sequence (A0A8C0QLS2 whole entry)
The description is as §1. The data set is classed as cell-based.

The nature of data set [4]: Oral bioavailability in monkey plasma at 20 mg/kg measured up to 24 hrs by LC/MS analysis. The following applies: rhesus monkey. The data set is classed as ADME, organism-based, Macaca mulatta. The method in brief: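 Monkey i.v./p.o. study: oral 20mg/kg in 10% DMSO, 0.1% Tween 80, 0.5% hydroxypropylmethylcellulose in water; i.v. dose 1mg/kg.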
A short description of data set [5]: AUC in Sprague-Dawley CD-1 rat plasma at 5 mg/kg, po administered through gavage measured up to 24 hrs by LC/MS analysis. The data set is classed as ADME, organism-based. Also noted: dose 5 mg/kg, time < 24 hr, route oral. The method in brief: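 Jugular-catheterized male Sprague Dawley CD-1 rats (220-250g). Oral arm: five rats, 5mg/kg gavage, 1mg/mL in DMSO:0.5% methylcellulose 10:90, 5mL/kg, sampled pre-dose and 0.25-24 h. i.v. arm: three rats, 1mg/kg, 0.5mg/mL in DMSO:PEG400:propylene glycol 10:45:45, sampled pre-dose and 0.08-24 h. Plasma by LC/MS.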

Data set [6] concerns the target Cytochrome P450 2D6 (Homo sapiens, UniProt P10635). Briefly: Time-dependent inhibition of CYP2D6 (unknown origin). In kind it is ADME.
Data set [7] deals with T4, Cytochrome P450 2B6 (Homo sapiens, UniProt P20813).
T4 sequence (P20813 whole entry): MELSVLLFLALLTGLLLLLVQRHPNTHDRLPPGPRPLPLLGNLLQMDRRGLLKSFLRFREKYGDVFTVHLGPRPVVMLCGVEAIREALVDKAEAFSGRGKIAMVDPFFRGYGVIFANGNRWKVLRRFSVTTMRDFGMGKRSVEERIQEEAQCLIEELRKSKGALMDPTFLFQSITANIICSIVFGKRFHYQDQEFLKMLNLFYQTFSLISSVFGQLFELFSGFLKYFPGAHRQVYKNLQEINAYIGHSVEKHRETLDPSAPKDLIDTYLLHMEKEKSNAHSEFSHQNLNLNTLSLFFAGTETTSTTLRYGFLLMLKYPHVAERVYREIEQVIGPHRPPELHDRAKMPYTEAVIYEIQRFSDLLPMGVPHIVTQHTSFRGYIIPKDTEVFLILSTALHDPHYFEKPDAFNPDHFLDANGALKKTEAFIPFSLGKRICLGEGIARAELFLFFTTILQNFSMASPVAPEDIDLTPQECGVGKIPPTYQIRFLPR
Briefly: Inhibition of CYP2B6 (unknown origin). The data set is classed as ADME.

The test system of data set [8] is Rattus norvegicus. Briefly: In vivo antagonist activity at glucocorticoid receptor in Sprague-Dawley rat assessed as reduction in cortisone-induced plasma glucose levels at 30 mg/kg, po bid via gavage for 6 days pretreated for 12 hrs followed by cortisone 21-acetate treatment measured 24 hrs after last cortisone 21-acetate treatment. In kind it is functional, organism-based. The method in brief: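 Male Sprague Dawley rats (200-250g), 3-day vehicle baseline, groups of eight. Compound as suspension in DMSO:Tween 80:0.5% HPMC 10:0.1:89.9, oral gavage twice daily for 6 days; cortisone 21-acetate 30mg/kg s.c. daily in 1% methylcellulose. Tail-vein blood 24 h after last cortisone (12 h after last compound); glucose by clinical reagent, insulin by ultrasensitive rat ELISA.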

The structures appear in SMILES notation. Active and inactive are the calls of the source. No cut-off for these calls is given here.

Cytochrome P450 2D6, sequence (P10635 whole entry): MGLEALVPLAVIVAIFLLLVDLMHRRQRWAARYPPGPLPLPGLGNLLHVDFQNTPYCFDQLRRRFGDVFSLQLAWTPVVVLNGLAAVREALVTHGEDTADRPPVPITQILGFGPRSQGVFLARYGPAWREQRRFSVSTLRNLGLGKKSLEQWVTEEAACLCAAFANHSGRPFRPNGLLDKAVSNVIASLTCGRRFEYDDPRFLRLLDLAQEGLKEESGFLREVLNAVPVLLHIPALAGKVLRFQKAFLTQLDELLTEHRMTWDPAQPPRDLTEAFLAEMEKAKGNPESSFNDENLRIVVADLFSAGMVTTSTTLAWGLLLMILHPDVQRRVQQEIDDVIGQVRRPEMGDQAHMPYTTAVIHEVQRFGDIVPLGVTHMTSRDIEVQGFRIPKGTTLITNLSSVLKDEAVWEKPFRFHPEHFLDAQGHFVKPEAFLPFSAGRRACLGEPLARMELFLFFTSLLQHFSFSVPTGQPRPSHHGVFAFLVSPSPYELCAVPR

As for `Cn1cc(S(=O)(=O)N2CCC3=Cc4c(cnn4-c4ccc(F)cc4)C[C@]3(C(=O)c3cc(C(F)(F)F)ccn3)C2)cn1` [RELACORILANT], the inhibition (commonly the change of the read-out against control, counted positive when it falls) at 1 µM in data set [1] was less than 10%. Also, the Ki (usually a measure of affinity in units of concentration, obtained from inhibition or displacement) in data set [2] is greater than 10 µM. In addition, in data set [3], the Imax worked out at 31%. Also, the bioavailability (as a rule, the share of a dose that reaches the circulation, judged against a reference dose that is usually intravenous) in data set [4] was 88%. Also, the AUC – broadly, concentration integrated over time – at 24 h in data set [5] was determined as 1550 ng·h/mL. Moreover, the TDI entry in data set [6] is “Not Active”. For the same compound, in data set [7], the IC50 – broadly, the midpoint of a concentration-inhibition curve – is greater than 10 µM. Further, in data set [8], the inhibition result is “Active”.
